Measured values: ChEMBL document CHEMBL4411337, “2-Aminothiazole Derivatives as Selective Allosteric Modulators of the Protein Kinase CK2. 1. Identification of an Allosteric Binding Site” (J Med Chem, 2019)
pIC50, pKi: −log10 of the molar value. Activity calls are given as the source filed them. No cut-off for these calls is given here.

Tests used:
[1] = target: T1, Casein kinase II subunit alpha (Homo sapiens, UniProt P68400); test: Inhibition of recombinant human GST-tagged CK2alpha at 10 uM in presence of ATP by radiometric kinase assay relative to control
Summary of the method: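 Radiometric assay of CK2α with 100 μM ATP. Single-concentration percent inhibition at 10 μM relative to control. Values are the mean of ≥2 experiments.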
Target sequence in this assay (P68400 whole entry, looked up): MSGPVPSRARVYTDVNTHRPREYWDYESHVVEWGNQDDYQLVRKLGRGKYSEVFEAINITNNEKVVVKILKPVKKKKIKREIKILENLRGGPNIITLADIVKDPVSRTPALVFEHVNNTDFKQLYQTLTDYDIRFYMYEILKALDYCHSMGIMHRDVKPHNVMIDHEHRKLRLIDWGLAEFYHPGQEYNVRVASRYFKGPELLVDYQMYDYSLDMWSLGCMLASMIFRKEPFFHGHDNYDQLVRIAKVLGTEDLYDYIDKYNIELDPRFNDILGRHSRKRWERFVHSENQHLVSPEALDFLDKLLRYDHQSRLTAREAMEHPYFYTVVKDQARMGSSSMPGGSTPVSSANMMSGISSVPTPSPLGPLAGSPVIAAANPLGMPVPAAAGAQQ

[2] = target: T1, Casein kinase II subunit alpha; test: Inhibition of recombinant human GST-tagged CK2alpha at 15 uM in presence of varying ATP levels by radiometric kinase assay
Target sequence in this assay (P68400 whole entry, looked up): as above

[3] = target: T1, Casein kinase II subunit alpha; test: Inhibition of recombinant human GST-tagged CK2alpha at 15 uM in presence of varying substrate levels by radiometric kinase assay
Target sequence in this assay (P68400 whole entry, looked up): as above

[4] = target: Casein kinase II alpha/beta (Homo sapiens) (UniProt P67870+P68400); test: Inhibition of recombinant human GST-tagged CK2alpha2/CK2beta2 at 15 uM in presence of ATP by radiometric kinase assay; assay type: protein-complex assay
[5] = target: T1, Casein kinase II subunit alpha; test: Inhibition of recombinant human GST-tagged CK2alpha in presence of ATP by radiometric kinase assay
Target sequence in this assay (P68400 whole entry): as the sequence (P68400 whole entry, looked up) above

[6] = target: Homeodomain-interacting protein kinase 2 (Homo sapiens) (UniProt Q9H2X6); test: Inhibition of HIPK2 (unknown origin) assessed as residual activity at 50 uM relative to control
Summary of the method: (§1)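 Selectivity profiling against a panel of 44 human kinases. For each kinase, ATP was set to that kinase's Km. Values are residual activity in duplicate assays.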

[7] = target: MAP kinase-interacting serine/threonine-protein kinase 1 (Homo sapiens) (UniProt Q9BUB5); test: Inhibition of MNK1 (unknown origin) assessed as residual activity at 50 uM relative to control; summary of the method: as §1
[8] = target: Activin receptor type-1 (Homo sapiens) (UniProt Q04771); test: Inhibition of ALK2 (unknown origin) assessed as residual activity at 50 uM relative to control; summary of the method: as §1
[9] = target: Ephrin type-A receptor 4 (Homo sapiens) (UniProt P54764); test: Inhibition of EPHA4 (unknown origin) assessed as residual activity at 50 uM relative to control; summary of the method: as §1
[10] = target: Dual specificity protein kinase CLK3 (Homo sapiens) (UniProt P49761); test: Inhibition of CLK3 (unknown origin) assessed as residual activity at 50 uM relative to control; summary of the method: as §1
[11] = target: Dual specificity protein kinase CLK1 (Homo sapiens) (UniProt P49759); test: Inhibition of CLK1 (unknown origin) assessed as residual activity at 50 uM relative to control; summary of the method: as §1
[12] = target: Mast/stem cell growth factor receptor Kit (Homo sapiens) (UniProt P10721); test: Inhibition of cKIT (unknown origin) assessed as residual activity at 50 uM relative to control
Summary of the method: (§2)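 Profiling panel of 44 human kinases. ATP set to each kinase's Km. Run in duplicate; duplicates within 15–17% of each other.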

[13] = target: Cyclin-dependent kinase 2/cyclin E1 (Homo sapiens) (UniProt P24864+P24941); test: Inhibition of CDK2/cyclin E (unknown origin) assessed as residual activity at 50 uM relative to control; assay type: protein-complex assay; summary of the method: as §1
[14] = target: Dual specificity mitogen-activated protein kinase kinase 1 (Homo sapiens) (UniProt Q02750); test: Inhibition of MEK1 (unknown origin) assessed as residual activity at 50 uM relative to control; summary of the method: as §1
Dual specificity mitogen-activated protein kinase kinase 1 (Homo sapiens), sequence (Q02750 whole entry): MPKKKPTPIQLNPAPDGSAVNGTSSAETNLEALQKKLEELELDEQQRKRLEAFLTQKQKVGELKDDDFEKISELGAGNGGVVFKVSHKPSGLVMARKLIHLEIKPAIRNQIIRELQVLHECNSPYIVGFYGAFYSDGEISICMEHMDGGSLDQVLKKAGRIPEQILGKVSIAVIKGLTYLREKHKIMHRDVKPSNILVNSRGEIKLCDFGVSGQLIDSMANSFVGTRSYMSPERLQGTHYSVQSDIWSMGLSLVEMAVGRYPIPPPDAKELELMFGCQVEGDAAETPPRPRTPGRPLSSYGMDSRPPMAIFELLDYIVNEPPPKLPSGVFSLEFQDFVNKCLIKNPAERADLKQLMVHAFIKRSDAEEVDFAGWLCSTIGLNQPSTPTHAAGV

[15] = target: Rho-associated protein kinase 1 (Homo sapiens) (UniProt Q13464); test: Inhibition of ROCK1 (unknown origin) assessed as residual activity at 50 uM relative to control; summary of the method: as §2
Rho-associated protein kinase 1 (Homo sapiens), sequence (Q13464 2-1354 limits assumed): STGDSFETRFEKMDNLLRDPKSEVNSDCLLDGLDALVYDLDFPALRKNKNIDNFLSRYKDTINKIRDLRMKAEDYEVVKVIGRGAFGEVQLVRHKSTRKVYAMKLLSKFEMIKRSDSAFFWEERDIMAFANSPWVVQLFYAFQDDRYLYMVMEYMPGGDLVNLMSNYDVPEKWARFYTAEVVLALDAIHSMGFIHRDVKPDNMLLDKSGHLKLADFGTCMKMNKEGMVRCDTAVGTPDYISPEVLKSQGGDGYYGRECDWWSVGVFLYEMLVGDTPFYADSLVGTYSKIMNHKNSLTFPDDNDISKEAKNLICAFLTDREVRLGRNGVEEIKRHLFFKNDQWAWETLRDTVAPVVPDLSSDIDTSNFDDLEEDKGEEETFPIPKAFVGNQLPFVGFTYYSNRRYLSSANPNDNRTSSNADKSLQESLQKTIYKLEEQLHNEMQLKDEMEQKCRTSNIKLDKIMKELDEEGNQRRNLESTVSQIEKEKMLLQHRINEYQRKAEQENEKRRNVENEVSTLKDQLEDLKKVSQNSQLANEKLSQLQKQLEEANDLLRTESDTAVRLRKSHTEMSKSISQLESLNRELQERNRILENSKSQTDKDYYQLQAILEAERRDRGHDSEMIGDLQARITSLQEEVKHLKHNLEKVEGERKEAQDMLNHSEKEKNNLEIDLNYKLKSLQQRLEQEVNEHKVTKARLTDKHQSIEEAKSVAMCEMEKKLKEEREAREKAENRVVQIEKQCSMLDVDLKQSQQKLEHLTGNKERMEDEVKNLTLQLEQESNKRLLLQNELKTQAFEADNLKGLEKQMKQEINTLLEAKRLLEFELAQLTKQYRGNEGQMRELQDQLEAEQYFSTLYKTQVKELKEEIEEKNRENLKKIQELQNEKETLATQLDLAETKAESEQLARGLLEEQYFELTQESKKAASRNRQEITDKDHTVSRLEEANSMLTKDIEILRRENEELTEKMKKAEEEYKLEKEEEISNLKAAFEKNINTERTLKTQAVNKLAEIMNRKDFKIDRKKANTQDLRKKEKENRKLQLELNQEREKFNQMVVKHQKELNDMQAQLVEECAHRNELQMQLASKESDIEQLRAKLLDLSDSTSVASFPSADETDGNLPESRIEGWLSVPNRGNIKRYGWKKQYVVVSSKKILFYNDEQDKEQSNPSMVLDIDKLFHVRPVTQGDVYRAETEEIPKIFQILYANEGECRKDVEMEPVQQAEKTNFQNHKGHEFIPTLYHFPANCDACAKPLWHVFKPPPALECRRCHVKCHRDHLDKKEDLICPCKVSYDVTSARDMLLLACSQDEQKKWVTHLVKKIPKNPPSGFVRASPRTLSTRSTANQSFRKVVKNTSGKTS

[16] = target: Protein kinase C alpha type (Homo sapiens) (UniProt P17252); test: Inhibition of PKCalpha (unknown origin) assessed as residual activity at 50 uM relative to control; summary of the method: as §2
[17] = target: Glycogen synthase kinase-3 beta (Homo sapiens) (UniProt P49841); test: Inhibition of GSK3beta (unknown origin) assessed as residual activity at 50 uM relative to control; summary of the method: as §1
Glycogen synthase kinase-3 beta (Homo sapiens), sequence (P49841 whole entry, looked up): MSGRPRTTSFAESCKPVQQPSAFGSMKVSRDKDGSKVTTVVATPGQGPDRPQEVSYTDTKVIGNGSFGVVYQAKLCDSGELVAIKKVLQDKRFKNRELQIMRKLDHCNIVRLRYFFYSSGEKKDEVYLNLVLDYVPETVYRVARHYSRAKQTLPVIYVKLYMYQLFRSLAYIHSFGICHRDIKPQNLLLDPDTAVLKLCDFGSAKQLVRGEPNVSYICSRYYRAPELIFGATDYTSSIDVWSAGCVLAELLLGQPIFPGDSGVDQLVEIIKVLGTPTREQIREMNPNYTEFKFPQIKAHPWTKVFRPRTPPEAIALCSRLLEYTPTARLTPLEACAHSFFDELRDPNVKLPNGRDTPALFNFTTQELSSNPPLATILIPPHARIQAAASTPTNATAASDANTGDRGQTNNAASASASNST

[18] = target: Epidermal growth factor receptor (Homo sapiens) (UniProt P00533); test: Inhibition of EGFR (unknown origin) assessed as residual activity at 50 uM relative to control; summary of the method: as §1
[19] = target: Tyrosine-protein kinase ABL1 (Homo sapiens) (UniProt P00519); test: Inhibition of ABL (unknown origin) assessed as residual activity at 50 uM relative to control; summary of the method: as §1
[20] = target: Serine/threonine-protein kinase TBK1 (Homo sapiens) (UniProt Q9UHD2); test: Inhibition of TBK1 (unknown origin) assessed as residual activity at 50 uM relative to control; summary of the method: as §2
[21] = target: Dual specificity protein kinase CLK2 (Homo sapiens) (UniProt P49760); test: Inhibition of CLK2 (unknown origin) assessed as residual activity at 50 uM relative to control; summary of the method: as §1
[22] = target: Serine/threonine-protein kinase haspin (Homo sapiens) (UniProt Q8TF76); test: Inhibition of haspin (unknown origin) assessed as residual activity at 50 uM relative to control; summary of the method: as §2
Serine/threonine-protein kinase haspin (Homo sapiens), sequence (Q8TF76 whole entry): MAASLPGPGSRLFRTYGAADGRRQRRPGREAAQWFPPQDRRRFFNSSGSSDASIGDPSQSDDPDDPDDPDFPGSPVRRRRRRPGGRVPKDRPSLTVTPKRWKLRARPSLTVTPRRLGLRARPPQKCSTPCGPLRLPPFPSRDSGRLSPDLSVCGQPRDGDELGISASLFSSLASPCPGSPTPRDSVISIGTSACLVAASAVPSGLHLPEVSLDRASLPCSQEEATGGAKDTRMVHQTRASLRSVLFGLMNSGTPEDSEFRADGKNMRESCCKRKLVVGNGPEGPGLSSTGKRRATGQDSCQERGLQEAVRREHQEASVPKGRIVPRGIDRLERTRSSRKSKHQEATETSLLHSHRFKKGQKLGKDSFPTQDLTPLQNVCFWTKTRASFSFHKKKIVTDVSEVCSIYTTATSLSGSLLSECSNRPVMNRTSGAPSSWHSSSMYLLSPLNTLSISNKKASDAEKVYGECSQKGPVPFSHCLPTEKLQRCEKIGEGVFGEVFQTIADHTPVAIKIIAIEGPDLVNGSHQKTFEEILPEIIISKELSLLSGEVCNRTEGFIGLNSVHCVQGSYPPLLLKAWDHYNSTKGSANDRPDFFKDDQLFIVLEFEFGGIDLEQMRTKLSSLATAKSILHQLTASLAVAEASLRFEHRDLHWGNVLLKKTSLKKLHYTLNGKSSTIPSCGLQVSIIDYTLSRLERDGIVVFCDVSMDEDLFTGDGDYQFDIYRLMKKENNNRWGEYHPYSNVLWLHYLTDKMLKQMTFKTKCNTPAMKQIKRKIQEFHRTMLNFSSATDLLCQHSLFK

[23] = target: Serine/threonine-protein kinase pim-1 (Homo sapiens) (UniProt P11309); test: Inhibition of PIM1 (unknown origin) assessed as residual activity at 50 uM relative to control; summary of the method: as §1
[24] = target: Homeodomain-interacting protein kinase 3 (Homo sapiens) (UniProt Q9H422); test: Inhibition of HIPK3 (unknown origin) assessed as residual activity at 50 uM relative to control; summary of the method: as §1
[25] = target: Receptor-interacting serine/threonine-protein kinase 2 (Homo sapiens) (UniProt O43353); test: Inhibition of RIPK2 (unknown origin) assessed as residual activity at 50 uM relative to control; summary of the method: as §2
[26] = target: Tyrosine-protein kinase JAK2 (Homo sapiens) (UniProt O60674); test: Inhibition of JAK2 (unknown origin) assessed as residual activity at 50 uM relative to control; summary of the method: as §1
[27] = target: Cyclin-dependent kinase 1/cyclin B1 (Homo sapiens) (UniProt P06493+P14635); test: Inhibition of CDK1/cyclin B (unknown origin) assessed as residual activity at 50 uM relative to control; assay type: protein-complex assay; summary of the method: as §1
[28] = target: Death-associated protein kinase 3 (Homo sapiens) (UniProt O43293); test: Inhibition of DAPK3 (unknown origin) assessed as residual activity at 50 uM relative to control; summary of the method: as §1
[29] = target: Platelet-derived growth factor receptor alpha (Homo sapiens) (UniProt P16234); test: Inhibition of PDGFRalpha (unknown origin) assessed as residual activity at 50 uM relative to control; summary of the method: as §1
[30] = target: Serine/threonine-protein kinase Chk2 (Homo sapiens) (UniProt O96017); test: Inhibition of CHK2 (unknown origin) assessed as residual activity at 50 uM relative to control; summary of the method: as §1
[31] = target: Myosin light chain kinase 2, skeletal/cardiac muscle (Homo sapiens) (UniProt Q9H1R3); test: Inhibition of MLCK2 (unknown origin) assessed as residual activity at 50 uM relative to control; summary of the method: as §1
[32] = target: Dual specificity tyrosine-phosphorylation-regulated kinase 1A (Homo sapiens) (UniProt Q13627); test: Inhibition of DYRK1A (unknown origin) assessed as residual activity at 50 uM relative to control; summary of the method: as §1
[33] = target: Dual specificity protein kinase CLK4 (Homo sapiens) (UniProt Q9HAZ1); test: Inhibition of CLK4 (unknown origin) assessed as residual activity at 50 uM relative to control; summary of the method: as §1
[34] = target: Muscle, skeletal receptor tyrosine-protein kinase (Homo sapiens) (UniProt O15146); test: Inhibition of MUSK (unknown origin) assessed as residual activity at 50 uM relative to control; summary of the method: as §1
Muscle, skeletal receptor tyrosine-protein kinase (Homo sapiens), sequence (O15146 whole entry, canonical isoform): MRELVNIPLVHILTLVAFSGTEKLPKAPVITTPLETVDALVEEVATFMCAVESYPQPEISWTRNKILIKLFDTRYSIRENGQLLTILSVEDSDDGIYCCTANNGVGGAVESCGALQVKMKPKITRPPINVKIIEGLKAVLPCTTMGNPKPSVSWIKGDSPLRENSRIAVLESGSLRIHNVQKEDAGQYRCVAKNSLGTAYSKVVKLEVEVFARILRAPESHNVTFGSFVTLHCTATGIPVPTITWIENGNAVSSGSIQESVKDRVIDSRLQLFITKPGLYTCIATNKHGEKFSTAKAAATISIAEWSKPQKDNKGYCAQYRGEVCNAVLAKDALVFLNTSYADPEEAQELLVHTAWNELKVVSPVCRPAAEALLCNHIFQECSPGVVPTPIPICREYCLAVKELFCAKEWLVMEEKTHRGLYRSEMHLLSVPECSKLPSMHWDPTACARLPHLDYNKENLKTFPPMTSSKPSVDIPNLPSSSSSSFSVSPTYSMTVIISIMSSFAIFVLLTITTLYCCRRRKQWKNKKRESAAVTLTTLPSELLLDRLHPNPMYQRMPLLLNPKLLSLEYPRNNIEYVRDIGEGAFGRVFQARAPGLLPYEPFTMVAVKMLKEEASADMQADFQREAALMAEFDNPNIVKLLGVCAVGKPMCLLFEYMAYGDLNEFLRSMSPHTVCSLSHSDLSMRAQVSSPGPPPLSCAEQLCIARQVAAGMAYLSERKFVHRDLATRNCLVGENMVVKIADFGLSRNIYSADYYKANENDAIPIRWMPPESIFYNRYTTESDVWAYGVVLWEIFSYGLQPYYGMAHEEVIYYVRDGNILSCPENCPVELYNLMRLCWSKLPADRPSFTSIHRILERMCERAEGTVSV

[35] = target: Casein kinase I isoform gamma-1 (Homo sapiens) (UniProt Q9HCP0); test: Inhibition of CK1gamma1 (unknown origin) assessed as residual activity at 50 uM relative to control; summary of the method: as §1
[36] = target: T1, Casein kinase II subunit alpha; test: Competitive binding affinity to CK2alpha (1 to 335 residues) (unknown origin) at 10 uM by native mass spectrometry
Summary of the method: (§3)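 Native nESI-MS of CK2α residues 1–335 (10 μM) after buffer exchange into 0.50 M ammonium acetate pH 8.5 with 5% (v/v) DMSO. […] Capillary was 1.6–2.0 kV, cone 30–90 V, collision 10 V, source 20 °C; CsI calibration. Ligand binding was read from the charge-state spectra.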
Target sequence in this assay (P68400 whole entry, looked up): as the sequence (P68400 whole entry, looked up) above

[37] = target: T1, Casein kinase II subunit alpha; test: Binding affinity to CK2alpha (unknown origin) at 500 uM in presence of kinase inhibitor CX-4945 by STD-based NMR spectroscopy
Summary of the method: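 STD NMR at 600 MHz and 293 K in PBS pH 7.3 with 10 mM NaCl, 2 mM MgCl2 and 10% D2O. […] On-resonance protein saturation was at 0.6 ppm for 2 s. STD factors were normalized so the highest STD factor is 100%.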
Target sequence in this assay (P68400 whole entry, looked up): as above

[38] = target: T1, Casein kinase II subunit alpha; test: Competitive binding affinity to CK2alpha (1 to 335 residues) (unknown origin) at 10 uM in presence of IP6 by native mass spectrometry; summary of the method: as §3
Target sequence in this assay (P68400 whole entry, looked up): as above

[39] = Solubility of the compound in water; assay type: physicochemical; conditions: buffer
[40] = target: T1, Casein kinase II subunit alpha; test: Competitive binding affinity to CK2alpha (1 to 335 residues) (unknown origin) at 10 uM in presence of IP6 by nESI-MS analysis
[41] = target: T1, Casein kinase II subunit alpha; test: Competitive binding affinity to CK2alpha (1 to 335 residues) (unknown origin) at 10 uM in presence of IP6 by nESI-MS analysis; summary of the method: as §3
[42] = target: T1, Casein kinase II subunit alpha; test: Mixed-type inhibition of recombinant human GST-tagged CK2alpha in presence of ATP by Lineweaver-Burk plot analysis
Target sequence in this assay (P68400 whole entry): as the sequence (P68400 whole entry, looked up) above

[43] = target: T1, Casein kinase II subunit alpha; test: Non-ATP competitive binding affinity to GST-tagged CK2alpha (unknown origin) assessed as melting temperature at 50 uM by temperature-dependent circular dichroism (reference value: […] degC)

SMILES: COC(=O)c1ccc(Nc2nc(-c3cccc([N+](=O)[O-])c3)cs2)cc1
- inhibition [1]: 9%

SMILES: O=[N+]([O-])c1cccc(-c2csc(Nc3ccccc3)n2)c1
- inhibition [1]: 27%

SMILES: O=C(O)c1cccc(Nc2nc(-c3cccc([N+](=O)[O-])c3)cs2)c1
- inhibition [2]: Active
- inhibition [3]: Active
- inhibition [4]: Active
- pIC50 [5]: 4.56

SMILES: O=C(O)c1ccc(Nc2nc(-c3cccc(Br)c3)cs2)cc1
- Activity [6]: 57%
- Activity [7]: 101%
- Activity [8]: 34%
- Activity [9]: 27%
- Activity [10]: 86%
- Activity [11]: 80%
- Activity [12]: 116%
- Activity [13]: 107%
- Activity [14]: 95%
- Activity [15]: 107%
- Activity [16]: 92%
- Activity [17]: 29%
- Activity [18]: 106%
- Activity [19]: 69%
- Activity [20]: 75%
- Activity [21]: 67%
- Activity [22]: 55%
- Activity [23]: 57%
- Activity [24]: 82%
- Activity [25]: 86%
- Activity [26]: 98%
- Activity [27]: 78%
- Activity [28]: 104%
- Activity [29]: 102%
- Activity [30]: 72%
- Activity [31]: 39%
- Activity [32]: 79%
- Activity [33]: 39%
- Activity [34]: 90%
- Activity [35]: 31%

SMILES: O=C(O)c1ccc(Nc2nc(-c3ccccc3)cs2)cc1
- Activity [36]: Active
- Activity [37]: Active
- Activity [38]: inactive
- pIC50 [5]: 5.05
- solubility [39]: Soluble
- Activity [40]: Active
- Activity [41]: Active
- pKi [42]: 5.96
- Tm [43]: 50.3 °C

SMILES: O=C(O)c1ccc(Nc2nccs2)cc1
- inhibition [1]: 0%

SMILES: O=C(O)c1ccc(Nc2nc(-c3ccccn3)cs2)cc1
- solubility [39]: Soluble
